Active and inactive are the calls of the source. The rule behind the calls is not given here.
Tests used:
[1] = species: Canis familiaris; assay: Renal blood flow was measured in dogs; Significant activity; assay type: functional, organism-based; conditions: Canis lupus familiaris; Kidney
[2] = species: Canis familiaris; assay: Renal vascular resistance was calculated as the ratio of the mean arterial blood pressure / mean renal blood flow; I=Inactive; assay type: functional, organism-based; conditions: Canis lupus familiaris
[3] = test system: Canis familiaris; assay: Compound was evaluated for determining renal vascular resistance(iv) in dogs; assay type: functional, Canis lupus familiaris
Outline: (§1)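 Secondary renal screen in anesthetized dogs: cumulative dose-response by infusing drug at progressively increasing rates, 5 min per dose level. RVR ED15 is the average minimum cumulative dose lowering RVR by 15%; maximum effect is the average maximum % fall in RVR. Selectivity ratios are separations between RVR ED15 and doses giving 30% change in iliac vascular resistance, 20% in MABP, 20% in HR.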

[4] = species: Canis familiaris; assay: Compound was evaluated for average maximum percent decrease in renal vascular resistance in dogs; assay type: functional, Canis lupus familiaris; outline: as §1
[5] = test system: Rattus norvegicus; assay: Central dopaminergic activity for minimum concentration which produced 500 rotations at the dose of 10 mg/kg (i.p.) in 2 h; assay type: functional; conditions: route intraperitoneal
Outline: (§2)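 Rats with substantia nigra lesions scored for contralateral rotation after intraperitoneal dosing (routine), oral dosing for selected compounds, or intracaudal administration for intrinsic activity. RD500 and RD1000 are the minimum doses giving 500 and 1000 turns, respectively, in 2 h.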

[6] = Selectivity ratio of compound as ED15 relative to heart rate(HR) ED20; assay type: functional; outline: as §1
[7] = Selectivity ratio of compound as ratio of ED15 relative to mean arterial blood pressure(MABP) ED20; assay type: functional; outline: as §1
[8] = Selectivity ratio of Compound as ratio of ED15 relative to iliac vascular resistance(IVR) ED30; assay type: functional; outline: as §1
[9] = species: Canis familiaris; assay: Renal blood flow was measured in dogs; Highly significant activity; assay type: functional, organism-based; conditions: Canis lupus familiaris; Kidney
[10] = species: Canis familiaris; assay: Renal vascular resistance was calculated as the ratio of the mean arterial blood pressure / mean renal blood flow; Highly significant activity; assay type: functional, organism-based; conditions: Canis lupus familiaris
[11] = test system: Rattus norvegicus; assay: Central dopaminergic activity for minimum concentration which produced 500 rotations at the dose of 10 mg/kg (i.p.) in 2 h; I=Inactive; assay type: functional, organism-based; parameters: dose 10 mg/kg; outline: as §2
[12] = species: Rattus norvegicus; assay: Adenylase cyclase activity in rat striatal membranes at the concentration of 10e-5; assay type: functional; conditions: Striatum, Membrane
[13] = species: Rattus norvegicus; assay: Adenylase cyclase activity in rat striatal membranes at the concentration of 10e-6; assay type: functional; conditions: Striatum, Membrane
[14] = species: Rattus norvegicus; assay: Adenylase cyclase activity in rat striatal membranes at the concentration of 10e-7; assay type: functional; conditions: Striatum, Membrane
[15] = test system: Rattus norvegicus; assay: Central dopaminergic activity against contralateral rotation(1000) in lesioned rats(po) in 2 h; assay type: functional
Outline: (§3)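 Oral dosing in rats with substantia nigra lesions, scoring contralateral rotations. RD1000 is the minimum dose producing 1000 turns in 2 h.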

[16] = test system: Rattus norvegicus; assay: Central dopaminergic activity for minimum concentration which produced 500 rotations(ip) in 2 h; assay type: functional; outline: as §2
[17] = species: Canis familiaris; assay: Renal vascular resistance was calculated as the ratio of the mean arterial blood pressure / mean renal blood flow; Significant activity; assay type: functional, organism-based; conditions: Canis lupus familiaris
[18] = species: Canis familiaris; assay: Renal blood flow was measured in dogs; I=Inactive; assay type: functional, organism-based; conditions: Canis lupus familiaris; Kidney
[19] = test system: Rattus norvegicus; assay: Central dopaminergic activity for minimum concentration which produced 500 rotations at the dose of 2.0 mg/kg (i.p.) in 2 h; I=Inactive; assay type: functional, organism-based; parameters: dose 2 mg/kg; outline: as §2
[20] = species: Rattus norvegicus; assay: Adenylase cyclase activity in rat striatal membranes; assay type: functional, organism-based, Membrane; conditions: Striatum
[21] = species: Rattus norvegicus; assay: Central dopaminergic activity against contralateral rotation(500) in lesioned rats(ic) in 2 h; assay type: functional; outline: as §2
[22] = test system: Rattus norvegicus; assay: Central dopaminergic activity against contralateral rotation(1000) in lesioned rats at the dose of 6 mg/kg (p.o.) in 2 h; I=Inactive
[23] = test system: Rattus norvegicus; assay: Central dopaminergic activity against contralateral rotation(1000) in lesioned rats at the dose of 10 mg/kg (p.o.) in 2 h; assay type: functional; conditions: route oral; outline: as §3

DA response [12] [%] | DA response [13] [%] | SMILES | RVR [2] | RVR ED15 [3] [mg/kg] | Decrease RVR [4] [%] | Ratio [6] | Ratio [7] | Ratio [8] | RBF [9] | RVR [10] | RD500 [16] [mg/kg] | other results
– | – | Br.OCCN1CCc2c(cc(O)c(O)c2Cl)C(c2ccccc2)C1 (stereo unspecified) | inactive | 0.0045 | 42 | >6072 | >6072 | 929 | – | – | – | RBF [1]: Significant activity; Contralateral turns in 2 h [5]: 1310 turns/2 h
– | – | COc1ccc(CN2CCc3c(cc(O)c(O)c3Cl)C(c3ccccc3)C2)cc1 (stereo unspecified) | – | – | – | – | – | – | Highly significant activity | Significant activity | – | RD500 [11]: inactive
82 | 41 | Cl.Oc1cc2c(c(Cl)c1O)CCN(Cc1ccco1)CC2c1ccccc1 (stereo unspecified) | – | 0.2 | 26 | >6072 | >6072 | > 6070 | Highly significant activity | Significant activity | – | Contralateral turns in 2 h [5]: 611 turns/2 h
96 | – | Br.C=CCN1CCc2c(cc(O)c(O)c2Cl)C(c2cccc(C)c2)C1 (stereo unspecified) | – | – | – | – | – | – | Highly significant activity | Significant activity | 0.04 | DA response [14]: 86%; RD1000 [15]: 3 mg/kg
– | – | NCCc1ccc(O)c(O)c1 [DOPAMINE] | – | 0.0027 | 36 | 141 | 113 | 56 | Active | Active | – | –
– | – | Br.C=CCN1CCc2c(cc(O)c(O)c2Cl)C(c2ccc(Cl)c(O)c2)C1 (stereo unspecified) | – | 0.019 | 39 | >319 | >319 | – | Highly significant activity | – | – | RVR [17]: Significant activity; RD500 [11]: inactive
68 | 52 | Br.Oc1cc2c(c(Cl)c1O)CCNCC2c1ccc(Cl)cc1 (stereo unspecified) | inactive | – | – | – | – | – | – | – | 3.4 | RBF [18]: inactive
– | – | Cc1cccc(C2CN(Cc3ccco3)CCc3c2cc(O)c(O)c3Cl)c1 (stereo unspecified) | inactive | – | – | – | – | – | – | – | – | RBF [18]: inactive; RD500 [19]: inactive
– | – | Br.Oc1cc(C2CNCCc3c2cc(O)c(O)c3Cl)ccc1Cl (stereo unspecified) | – | 0.061 | 25 | >249 | >249 | > 249 | Highly significant activity | Significant activity | – | RD500 [11]: inactive
– | – | Br.C=CCN1CCc2c(cc(O)c(O)c2Cl)C(c2ccccc2)C1 (stereo unspecified) | – | – | – | – | – | – | Active | Active | 0.03 | –
– | – | Br.Oc1cccc(C2CNCCc3c2cc(O)c(O)c3Cl)c1 (stereo unspecified) | – | 0.00035 | 49 | 1029 | >6072 | 34 | – | – | – | RBF [1]: Significant activity; RVR [17]: Significant activity; EC50 [20]: 45 nM; RD500 [11]: inactive
– | – | Br.Oc1cc2c(c(Cl)c1O)CCNCC2c1ccccc1 (stereo unspecified) | – | 0.0035 | 39 | – | – | – | Active | Active | 0.03 | RD500 [21]: 0.22 ug rat-1; RD1000 [15]: 4.04 mg/kg
– | – | Oc1cc2c(c(Cl)c1O)CCN(Cc1ccco1)CC2c1cccc(Cl)c1 (stereo unspecified) | inactive | – | – | – | – | – | – | – | – | RBF [1]: Significant activity; RD1000 [22]: inactive
90 | 82 | Br.Oc1cc2c(c(Cl)c1O)CCNCC2c1cccc(Cl)c1 (stereo unspecified) | inactive | – | – | – | – | – | Highly significant activity | – | 0.3 | RD1000 [23]: 602 turns/2 h
55 | 48 | Br.CCN1CCc2c(cc(O)c(O)c2Cl)C(c2ccccc2)C1 (stereo unspecified) | – | 0.045 | 16 | >6072 | 18 | 0.1 | Highly significant activity | Significant activity | 0.015 | RD1000 [15]: 4.9 mg/kg
42 | 23 | Br.Cc1ccc(C2CNCCc3c2cc(O)c(O)c3Cl)cc1 (stereo unspecified) | inactive | – | – | – | – | – | – | – | – | RBF [18]: inactive; Contralateral turns in 2 h [5]: 420 turns/2 h
